Square brackets hold non-standard residues; d marks the D form. Peptide text beside a SMILES is read from it. 2Nal = N[C@@H](Cc1ccc2ccccc2c1)C(=O)O
Key:
[1] = molecular target: iCP-PA28-activated complex (Homo sapiens, UniProt P28062); experiment: LC-MS hydrolysis of dialanine substrates by iCP-PA28-activated complex; assay type: biochemical; settings: 25 µM substrate, iCP + 7.5X PA28, 4 hours, triplicate, Fig. 3B
Method in brief: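 Purified human iCP, activated with PA28, incubated with 25 μM test substrate for 4 hours. Each substrate is a modified recognition sequence joined to a constant dialanine cargo, with expected cleavage at the amide bond between them. Products analysed by LC-MS as percent degraded. Triplicate, mean ± standard deviation. Singly modified substrates compared with the unmodified-sequence dialanine control by t-test.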

[2] = tested on: iCP over sCP; experiment: Selectivity index, mean iCP percent degraded over sCP percent degraded; assay type: biochemical

Compound	Hydrolysis by iCP-PA28-activated complex compared with control ATMWAA [1]	Isoform selectivity for the iCP ([2]; Fig. 3C conditions)	Increase of substrate selectivity for the iCP compared with the ATMW scaffold ([2]; ratio of selectivity indices, analogue vs ATMWAA)
CSCC[C@H](NC(=O)[C@@H](NC(=O)[C@H](C)N)[C@@H](C)O)C(=O)N[C@@H](Cc1ccc2ccccc2c1)C(=O)N[C@@H](C)C(=O)N[C@@H](C)C(N)=O [ATM(2-Nal)] (H-ATM[2Nal]AA-NH2)	hydrolyzed well by the iCP	not isoform selective	
morph-Ala-Orn-(Met?O2)-Trp(7,Me) [mAO(Met=O2) W(7,Me)]			about 3 fold

— paper PMC12235443 (RSC Chemical Biology, 2025)
